Among the data in ChEMBL document CHEMBL1140068, “Computer based design, synthesis and biological evaluation of novel indole derivatives as HCV NS3-4A serine protease inhibitors” (Bioorg Med Chem, 2008) are inhibition and IC50 values, retold here.

Values after ≈ are worked out from the molar mass of the structure shown.

The test system of assay [1] is Hepacivirus hominis. Put plainly: Inhibition of HCV NS3 protease at 50 ug/ml. In short, it runs like this: (§1)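 Competitive displacement binding assay against HCV NS3-4A protease using the fluorogenic peptide substrate Ac-Asp-Glu-Asp(EDANS)-Glu-Glu-Abu-ψ. Fluorescence intensity was read, and percent inhibition was calculated from it.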
Assay [2] in a line: Inhibition of HCV NS3 protease. The arrangement: species or system Hepacivirus hominis. In short, it runs like this:
as §1

In assay [3] the test system is Hepacivirus hominis. The assay can be described thus: Inhibition of HCV NS3 protease at 100 ug/ml. In short, it runs like this:
as §1

Assay [4] deals with Hepacivirus hominis. Put plainly: Inhibition of HCV NS3 protease at 10 ug/ml. An outline of the steps: as §1

Broadly, the inhibition is the change of the read-out against control, counted positive when it falls. Low readings indicate a weak effect, high ones a strong effect. What is called IC50 is the midpoint of a concentration-inhibition curve. Lower therefore signals greater potency in that assay. For the compound `O=C(CCC(=O)N[C@@H](Cc1ccc(O)cc1)C(=O)O)CC(c1ccc(C(F)(F)F)cc1)c1c[nH]c2ccc(Br)cc12` (stereo partly specified), the inhibition in the assay on Hepacivirus hominis [1] was 54%; in the assay with Hepacivirus hominis [3], 82.9%; in the assay on Hepacivirus hominis [4] it was 19.1%. In assay [2], this compound came in with an IC50 of 39.2 µg/mL (≈ 62.1 µM).
On to `COc1ccc([C@@H](CC(=O)CCC(=O)N[C@@H](Cc2ccccc2)C(=O)O)c2c[nH]c3ccc(OC)cc23)cc1`, for which the IC50 in assay [2] came to 36.5 µg/mL (≈ 69 µM).
With `COc1ccc2[nH]cc(C(CC(=O)CCC(=O)N[C@@H](Cc3c[nH]c4ccccc34)C(=O)O)c3ccc(C(F)(F)F)cc3)c2c1` (mixture of isomers), the inhibition was 51.2% with Hepacivirus hominis [1] and 76.9% with Hepacivirus hominis [3]. The compound also yielded a 50% inhibitory concentration (IC50) in assay [2] of 47.9 µg/mL.
The like results for `COc1ccc(C(CC(=O)CCC(=O)N[C@@H](Cc2c[nH]c3ccccc23)C(=O)O)c2c[nH]c3ccc(OC)cc23)cc1` (mixture of isomers) were, in that order, 54.4%, 67.4% and 44.8 µg/mL.
Regarding `COc1ccc(C(CC(=O)CCC(=O)N[C@@H](Cc2ccc(O)cc2)C(=O)O)c2c[nH]c3ccc(OC)cc23)cc1` (mixture of isomers), the inhibition with Hepacivirus hominis [1] was determined as 69.9%; with Hepacivirus hominis [3] it was 78.8%; in the assay on Hepacivirus hominis [4] it was 29.6%. The compound also had an IC50 in assay [2] of 27.2 µg/mL.
In the same order, the values of `COc1ccc(C(CC(=O)CCC(=O)N[C@@H](Cc2ccccc2)C(=O)O)c2c[nH]c3ccc(OC)cc23)cc1` (mixture of isomers) are 84.4%, 85.7%, 43.7% and 15 µg/mL.
The like results for `COc1ccc2[nH]cc(C(CC(=O)CCC(=O)N[C@@H](Cc3ccccc3)C(=O)O)c3ccc(C(F)(F)F)cc3)c2c1` (mixture of isomers) were, in that order, 67.2%, 84.9%, 48.5% and 13 µg/mL.
In the same order, the values of `COc1ccc2[nH]cc(C(CC(=O)CCC(=O)N[C@@H](Cc3ccc(O)cc3)C(=O)O)c3ccc(C(F)(F)F)cc3)c2c1` (mixture of isomers) are 57.1%, 84.3%, 35.2% and 39 µg/mL.
For `COc1ccc(C(CC(=O)CCC(=O)N[C@@H](Cc2c[nH]c3ccccc23)C(=O)O)c2c[nH]c3ccc(Br)cc23)cc1` (mixture of isomers), the inhibition was 54.8% with Hepacivirus hominis [1] and 72.6% with Hepacivirus hominis [3]. The compound further displayed a 50% inhibitory concentration (IC50) in assay [2] of 44.1 µg/mL.
On to `COc1ccc2[nH]cc(C(CC(=O)CCC(=O)N[C@@H](Cc3c[nH]cn3)C(=O)O)c3ccc(C(F)(F)F)cc3)c2c1` (mixture of isomers), for which the inhibition was 62.5% in the assay on Hepacivirus hominis [1], 77.6% in the assay on Hepacivirus hominis [3] and 23.5% in the assay with Hepacivirus hominis [4]. Further, in assay [2], the IC50 was 30.5 µg/mL.
For the compound `COc1ccc(C(CC(=O)CCC(=O)N[C@@H](Cc2ccc(O)cc2)C(=O)O)c2c[nH]c3ccc(Br)cc23)cc1` (mixture of isomers), the inhibition in the assay with Hepacivirus hominis [1] amounted to 41.5%; with Hepacivirus hominis [3] it was 68.7%. The compound also came in with a half-maximal inhibitory concentration (IC50) in assay [2] of 63.3 µg/mL.
On to `COc1ccc(C(CC(=O)CCC(=O)N[C@@H](Cc2c[nH]cn2)C(=O)O)c2c[nH]c3ccc(OC)cc23)cc1` (mixture of isomers), for which the inhibition in the assay on Hepacivirus hominis [1] stood at 59.2%; in the assay with Hepacivirus hominis [3], 75.7%; in the assay with Hepacivirus hominis [4] it was 22.4%. In addition, the half-maximal inhibitory concentration (IC50) in assay [2] is 31 µg/mL.
